From ChEMBL document CHEMBL4689842, “EUbOPEN Chemogenomics Library wave 1” (2021)

How the values were obtained:
Assay type in all cases: toxicity, cell-based
Fibroblast = assay: Incucyte cell viability with human fibroblast; conditions: 10 µM, compound concentration 10 uM; further: filed as whole numbers so only -1 and 0 and 1 occur
HEK-293T [1] = assay: Multiplex assay against HEK293T; conditions: human;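 on Population Tubulin-Different-Phenotype (%): share of the cells with healthy nuclei that show this phenotype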
How it was run: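 Four dyes were applied at seeding to live cells: Hoechst33342, BioTracker Green Microtubule Cytoskeleton Dye, MitoTracker Red and Annexin V Alexa Fluor 680. Imaging after compound addition used a CQ1 microscope at 37°C and 5% CO2. CellPathfinder machine-learning gating then sorted cells into Hoechst high-intensity objects or normal cells, normal cells into healthy, pyknosed or fragmented nuclei, and pyknosed cells into mitotic or apoptotic, with tubulin, mitochondrial-mass and membrane-permeability phenotypes given as per cents of healthy-nucleus cells.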

HEK-293T [2] = assay: Incucyte cell viability with HEK293T; conditions: human, 10 µM, compound concentration 10 uM; further: filed as whole numbers so only -1 and 0 and 1 occur
[3] = 0 h, replicate number 1, timepoint 0 hours
[4] = 6 h, replicate number 1, timepoint 6 hours
[5] = 18 h, replicate number 1, timepoint 18 hours
[6] = 24 h, replicate number 1, timepoint 24 hours
[7] = 12 h, 1 µM, compound concentration 1 uM, replicate 1
[8] = 12 h, 1 µM, compound concentration 1 uM, replicate 2
[9] = 12 h, 10 µM, compound concentration 10 uM, replicate 1
[10] = 12 h, 10 µM, compound concentration 10 uM, replicate 2
[11] = 24 h, 1 µM, compound concentration 1 uM, replicate 1
[12] = 24 h, 1 µM, compound concentration 1 uM, replicate 2
[13] = 24 h, 10 µM, compound concentration 10 uM, replicate 1
[14] = 24 h, 10 µM, compound concentration 10 uM, replicate 2
[15] = 48 h, 1 µM, compound concentration 1 uM, replicate 1
[16] = 48 h, 1 µM, compound concentration 1 uM, replicate 2
[17] = 48 h, 10 µM, compound concentration 10 uM, replicate 1
[18] = 48 h, 10 µM, compound concentration 10 uM, replicate 2

CCC(=O)O[C@]1(C(=O)SCF)[C@H](C)C[C@H]2[C@@H]3C[C@H](F)C4=CC(=O)C=C[C@]4(C)[C@@]3(F)[C@@H](O)C[C@@]21C [FLUTICASONE PROPIONATE]
Growth Rate (Fibroblast; [3]): 0
Growth Rate (Fibroblast; [4]): 1
Growth Rate (Fibroblast; [5]): 1
Growth Rate (Fibroblast; [6]): 1
Population Apoptotic (%) (HEK-293T [1]; [7]): 51%
Population Fragmented Nuclei (%) (HEK-293T [1]; [7]): 10%
Population Healthy Nuclei (%) (HEK-293T [1]; [7]): 33%
Population Hoechst High Intensity Objects (%) (HEK-293T [1]; [7]): 11%
Population Membrane Permeable-Phenotype (%) (HEK-293T [1]; [7]): 0%
Population Mitochondria Different-Phenotype (%) (HEK-293T [1]; [7]): 87%
Population Mitotic Cells (%) (HEK-293T [1]; [7]): 48%
Population Normal (%) (HEK-293T [1]; [7]): 88%
Population Pyknosed Nuclei (%) (HEK-293T [1]; [7]): 56%
Population Tubulin-Different-Phenotype (%) (HEK-293T [1]; [7]): 52%
Total Cell Count (HEK-293T [1]; [7]): 253
Population Apoptotic (%) (HEK-293T [1]; [8]): 9%
Population Fragmented Nuclei (%) (HEK-293T [1]; [8]): 4%
Population Healthy Nuclei (%) (HEK-293T [1]; [8]): 46%
Population Hoechst High Intensity Objects (%) (HEK-293T [1]; [8]): 2%
Population Membrane Permeable-Phenotype (%) (HEK-293T [1]; [8]): 7%
Population Mitochondria Different-Phenotype (%) (HEK-293T [1]; [8]): 13%
Population Mitotic Cells (%) (HEK-293T [1]; [8]): 90%
Population Normal (%) (HEK-293T [1]; [8]): 97%
Population Pyknosed Nuclei (%) (HEK-293T [1]; [8]): 48%
Population Tubulin-Different-Phenotype (%) (HEK-293T [1]; [8]): 19%
Total Cell Count (HEK-293T [1]; [8]): 273
Population Apoptotic (%) (HEK-293T [1]; [9]): 68%
Population Fragmented Nuclei (%) (HEK-293T [1]; [9]): 11%
Population Healthy Nuclei (%) (HEK-293T [1]; [9]): 32%
Population Hoechst High Intensity Objects (%) (HEK-293T [1]; [9]): 15%
Population Membrane Permeable-Phenotype (%) (HEK-293T [1]; [9]): 1%
Population Mitochondria Different-Phenotype (%) (HEK-293T [1]; [9]): 89%
Population Mitotic Cells (%) (HEK-293T [1]; [9]): 31%
Population Normal (%) (HEK-293T [1]; [9]): 84%
Population Pyknosed Nuclei (%) (HEK-293T [1]; [9]): 56%
Population Tubulin-Different-Phenotype (%) (HEK-293T [1]; [9]): 78%
Total Cell Count (HEK-293T [1]; [9]): 203
Population Apoptotic (%) (HEK-293T [1]; [10]): 25%
Population Fragmented Nuclei (%) (HEK-293T [1]; [10]): 4%
Population Healthy Nuclei (%) (HEK-293T [1]; [10]): 27%
Population Hoechst High Intensity Objects (%) (HEK-293T [1]; [10]): 6%
Population Membrane Permeable-Phenotype (%) (HEK-293T [1]; [10]): 8%
Population Mitochondria Different-Phenotype (%) (HEK-293T [1]; [10]): 54%
Population Mitotic Cells (%) (HEK-293T [1]; [10]): 74%
Population Normal (%) (HEK-293T [1]; [10]): 93%
Population Pyknosed Nuclei (%) (HEK-293T [1]; [10]): 68%
Population Tubulin-Different-Phenotype (%) (HEK-293T [1]; [10]): 60%
Total Cell Count (HEK-293T [1]; [10]): 187
Population Apoptotic (%) (HEK-293T [1]; [11]): 59%
Population Fragmented Nuclei (%) (HEK-293T [1]; [11]): 10%
Population Healthy Nuclei (%) (HEK-293T [1]; [11]): 41%
Population Hoechst High Intensity Objects (%) (HEK-293T [1]; [11]): 17%
Population Membrane Permeable-Phenotype (%) (HEK-293T [1]; [11]): 6%
Population Mitochondria Different-Phenotype (%) (HEK-293T [1]; [11]): 68%
Population Mitotic Cells (%) (HEK-293T [1]; [11]): 40%
Population Normal (%) (HEK-293T [1]; [11]): 82%
Population Pyknosed Nuclei (%) (HEK-293T [1]; [11]): 48%
Population Tubulin-Different-Phenotype (%) (HEK-293T [1]; [11]): 40%
Total Cell Count (HEK-293T [1]; [11]): 273
Population Apoptotic (%) (HEK-293T [1]; [12]): 7%
Population Fragmented Nuclei (%) (HEK-293T [1]; [12]): 3%
Population Healthy Nuclei (%) (HEK-293T [1]; [12]): 67%
Population Hoechst High Intensity Objects (%) (HEK-293T [1]; [12]): 1%
Population Mitochondria Different-Phenotype (%) (HEK-293T [1]; [12]): 12%
Population Mitotic Cells (%) (HEK-293T [1]; [12]): 92%
Population Normal (%) (HEK-293T [1]; [12]): 98%
Population Pyknosed Nuclei (%) (HEK-293T [1]; [12]): 29%
Population Tubulin-Different-Phenotype (%) (HEK-293T [1]; [12]): 22%
Total Cell Count (HEK-293T [1]; [12]): 322
Population Apoptotic (%) (HEK-293T [1]; [13]): 61%
Population Fragmented Nuclei (%) (HEK-293T [1]; [13]): 15%
Population Healthy Nuclei (%) (HEK-293T [1]; [13]): 33%
Population Hoechst High Intensity Objects (%) (HEK-293T [1]; [13]): 15%
Population Membrane Permeable-Phenotype (%) (HEK-293T [1]; [13]): 0%
Population Mitochondria Different-Phenotype (%) (HEK-293T [1]; [13]): 80%
Population Mitotic Cells (%) (HEK-293T [1]; [13]): 38%
Population Normal (%) (HEK-293T [1]; [13]): 84%
Population Pyknosed Nuclei (%) (HEK-293T [1]; [13]): 50%
Population Tubulin-Different-Phenotype (%) (HEK-293T [1]; [13]): 67%
Total Cell Count (HEK-293T [1]; [13]): 237
Population Apoptotic (%) (HEK-293T [1]; [14]): 44%
Population Fragmented Nuclei (%) (HEK-293T [1]; [14]): 11%
Population Healthy Nuclei (%) (HEK-293T [1]; [14]): 44%
Population Hoechst High Intensity Objects (%) (HEK-293T [1]; [14]): 3%
Population Membrane Permeable-Phenotype (%) (HEK-293T [1]; [14]): 8%
Population Mitochondria Different-Phenotype (%) (HEK-293T [1]; [14]): 43%
Population Mitotic Cells (%) (HEK-293T [1]; [14]): 55%
Population Normal (%) (HEK-293T [1]; [14]): 96%
Population Pyknosed Nuclei (%) (HEK-293T [1]; [14]): 44%
Population Tubulin-Different-Phenotype (%) (HEK-293T [1]; [14]): 53%
Total Cell Count (HEK-293T [1]; [14]): 226
Population Apoptotic (%) (HEK-293T [1]; [15]): 50%
Population Fragmented Nuclei (%) (HEK-293T [1]; [15]): 14%
Population Healthy Nuclei (%) (HEK-293T [1]; [15]): 50%
Population Hoechst High Intensity Objects (%) (HEK-293T [1]; [15]): 14%
Population Membrane Permeable-Phenotype (%) (HEK-293T [1]; [15]): 2%
Population Mitochondria Different-Phenotype (%) (HEK-293T [1]; [15]): 34%
Population Mitotic Cells (%) (HEK-293T [1]; [15]): 50%
Population Normal (%) (HEK-293T [1]; [15]): 85%
Population Pyknosed Nuclei (%) (HEK-293T [1]; [15]): 35%
Population Tubulin-Different-Phenotype (%) (HEK-293T [1]; [15]): 28%
Total Cell Count (HEK-293T [1]; [15]): 348
Population Apoptotic (%) (HEK-293T [1]; [16]): 9%
Population Fragmented Nuclei (%) (HEK-293T [1]; [16]): 4%
Population Healthy Nuclei (%) (HEK-293T [1]; [16]): 81%
Population Hoechst High Intensity Objects (%) (HEK-293T [1]; [16]): 2%
Population Membrane Permeable-Phenotype (%) (HEK-293T [1]; [16]): 5%
Population Mitochondria Different-Phenotype (%) (HEK-293T [1]; [16]): 3%
Population Mitotic Cells (%) (HEK-293T [1]; [16]): 90%
Population Normal (%) (HEK-293T [1]; [16]): 97%
Population Pyknosed Nuclei (%) (HEK-293T [1]; [16]): 13%
Population Tubulin-Different-Phenotype (%) (HEK-293T [1]; [16]): 23%
Total Cell Count (HEK-293T [1]; [16]): 621
Population Apoptotic (%) (HEK-293T [1]; [17]): 67%
Population Fragmented Nuclei (%) (HEK-293T [1]; [17]): 15%
Population Healthy Nuclei (%) (HEK-293T [1]; [17]): 51%
Population Hoechst High Intensity Objects (%) (HEK-293T [1]; [17]): 12%
Population Membrane Permeable-Phenotype (%) (HEK-293T [1]; [17]): 10%
Population Mitochondria Different-Phenotype (%) (HEK-293T [1]; [17]): 60%
Population Mitotic Cells (%) (HEK-293T [1]; [17]): 32%
Population Normal (%) (HEK-293T [1]; [17]): 87%
Population Pyknosed Nuclei (%) (HEK-293T [1]; [17]): 33%
Population Tubulin-Different-Phenotype (%) (HEK-293T [1]; [17]): 55%
Total Cell Count (HEK-293T [1]; [17]): 278
Population Apoptotic (%) (HEK-293T [1]; [18]): 28%
Population Fragmented Nuclei (%) (HEK-293T [1]; [18]): 7%
Population Healthy Nuclei (%) (HEK-293T [1]; [18]): 74%
Population Hoechst High Intensity Objects (%) (HEK-293T [1]; [18]): 5%
Population Membrane Permeable-Phenotype (%) (HEK-293T [1]; [18]): 9%
Population Mitochondria Different-Phenotype (%) (HEK-293T [1]; [18]): 22%
Population Mitotic Cells (%) (HEK-293T [1]; [18]): 71%
Population Normal (%) (HEK-293T [1]; [18]): 94%
Population Pyknosed Nuclei (%) (HEK-293T [1]; [18]): 18%
Population Tubulin-Different-Phenotype (%) (HEK-293T [1]; [18]): 52%
Total Cell Count (HEK-293T [1]; [18]): 330
Growth Rate (HEK-293T [2]; [3]): 1
Growth Rate (HEK-293T [2]; 0 h, replicate number 2, timepoint 0 hours): 0
Growth Rate (HEK-293T [2]; [4]): 0
Growth Rate (HEK-293T [2]; 12 h, replicate number 1, timepoint 12 hours): 0
Growth Rate (HEK-293T [2]; [5]): 0
Growth Rate (HEK-293T [2]; 18 h, replicate number 2, timepoint 18 hours): 1
Growth Rate (HEK-293T [2]; [6]): 0
Growth Rate (HEK-293T [2]; 24 h, replicate number 2, timepoint 24 hours): 1
